# STEP block = inhibitors of human striatal-enriched phosphatase STEP; P54829; recombinant STEP, OMFP fluorogenic substrate, fluorescence; inhibition, % at 20 µM; 360,000 compounds, 0.25% hits; AID 588621;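 active means inhibition at 20 µM, scaled per plate between control wells, above about 37%, limit read from the data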;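 further: 0% = DMSO with enzyme and substrate and 100% = substrate only without enzyme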
#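 Measure: Control-normalized % inhibition with plate pattern correction | Test system: STEP phosphatase, cell-free reaction | Medium: pH 6.0 Bis-Tris with DTT and Tween 20 | Technique: Fluorescence, 480/540 nm | Times: Reaction 20 min, ambient temperature | Doses: Single compound dose of 20 µM, 1% DMSO final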
# DNMT1 block = inhibitors of human DNMT1 | P26358 | DNMT1 molecular beacon, Hinp1I cleavage, fluorescence | inhibition (reported as % activation of signal), % at 10 µM | 360,000 compounds, 0.83% hits | AID 588458; in the data active means inhibition above about 50%
# LMPTP inh = LMPTP (human) inhibition. recombinant LMPTP-A, OMFP fluorogenic substrate, fluorescence intensity. inhibition, % at 20 µM. 360,000 compounds, 0.22% hits;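 active means compounds that cut the enzyme signal by at least half of the control window in the single-dose screen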;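 further: plate controls were DMSO wells with enzyme plus substrate for no effect and substrate without enzyme for full effect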
#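 Material: LMPTP-A; amount: 0.625 nM enzyme; doses: single 20 µM dose; times: reaction 50 min, room temperature, dark; technique: fluorescence intensity of OMFP turnover product; benchmarks: no-enzyme and uninhibited controls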
# GRK2 aptamer HTS = human GRK2 inhibition via aptamer displacement; P25098; bead flow cytometry, FAM-aptamer displacement from GRK2; inhibition of aptamer binding, % at 10 µM; 330,000 compounds, 0.59% hits; AID 488847;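 active means inhibition of aptamer binding above 40%, roughly 3 SD of noise, on plates passing a quality check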;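 further: median bead fluorescence of bound FAM aptamer so fluorescent compounds give negative values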
# Target sequence (P25098 whole entry, looked up): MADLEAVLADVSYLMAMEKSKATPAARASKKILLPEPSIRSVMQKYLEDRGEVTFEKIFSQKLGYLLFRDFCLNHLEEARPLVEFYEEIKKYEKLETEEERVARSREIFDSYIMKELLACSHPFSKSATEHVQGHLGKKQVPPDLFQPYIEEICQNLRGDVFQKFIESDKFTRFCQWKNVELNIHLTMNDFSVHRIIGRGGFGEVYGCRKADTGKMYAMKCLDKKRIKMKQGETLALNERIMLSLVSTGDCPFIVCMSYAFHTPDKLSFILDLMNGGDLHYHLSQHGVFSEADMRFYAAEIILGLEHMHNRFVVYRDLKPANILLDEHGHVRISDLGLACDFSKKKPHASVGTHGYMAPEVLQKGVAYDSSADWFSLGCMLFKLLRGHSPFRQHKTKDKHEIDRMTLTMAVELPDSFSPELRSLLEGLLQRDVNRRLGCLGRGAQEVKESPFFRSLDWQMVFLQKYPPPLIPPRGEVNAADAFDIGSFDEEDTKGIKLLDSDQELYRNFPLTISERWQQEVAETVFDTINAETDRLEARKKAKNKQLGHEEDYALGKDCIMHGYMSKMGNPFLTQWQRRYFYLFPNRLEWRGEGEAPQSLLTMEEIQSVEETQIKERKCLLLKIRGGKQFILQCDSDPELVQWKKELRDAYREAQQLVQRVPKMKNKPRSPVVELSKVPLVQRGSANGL
# Scp-1 inhibitor = Scp-1 (human) phosphatase inhibition. Q9GZU7. Recombinant Scp1, phosphopeptide, malachite green phosphate absorbance. inhibition, % at 20 µM. 340,000 compounds, 0.88% hits;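 active means inhibition above about 50% at 20 µM, limit read from the data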;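 further: plate controls were DMSO wells with enzyme for no effect and wells lacking enzyme for full effect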
#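 Incubation: 45 min enzyme reaction at room temperature / System: truncated SCP-1 phosphatase (76-261aa) / Reagent: Phospho 17-mer peptide substrate / Buffer or medium: Acidic Tris acetate buffer with magnesium and detergent / Signal: absorbance at 630 nm / Doses: one concentration, 20 µM, with 1.0% DMSO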
# SUMO1 PPI mod = SUMO1-SIM interaction modulation. P63165. SUMO1 binding to a labelled peptide, TR-FRET, 1 h. inhibition, % at 20 µM. 360,000 compounds, 0.33% hits; in the data active means inhibition above about 37%
# Scp-1 conf = confirmation of human Scp-1 phosphatase inhibitors | shares compounds with Scp-1 inhibitor | recombinant SCP-1 catalytic domain, phosphate release, malachite green absorbance | 2,500 compounds, 61% hits | inhibition, % at 20 µM;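 further: plate controls were DMSO with enzyme for no effect and buffer wells lacking enzyme for full effect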
# MG interference = interferes with malachite green readout, flagging false Scp-1 hits; apparent inhibition (interference), % at 20 µM; shares compounds with Scp-1 inhibitor; Colorimetric interference counterscreen, malachite green absorbance 630 nm; AID 540313; 2,500 tested, under 10 active;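 further: compounds added after enzyme reaction finished so only phosphate colour detection is probed; plate controls were DMSO wells with completed Scp-1 reaction for no effect and substrate wells lacking enzyme for full effect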
# Scp-1 Tm shift = Scp-1 (human) binding by thermal shift. shares compounds with Scp-1 inhibitor. Recombinant SCP1, Sypro Orange thermal shift Tm. thermal shift relative to vanadate control, % at 40 µM. 1,500 compounds, 25% hits. AID 540329;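 active means substances whose mean melting-temperature shift, as a percentage of the reference inhibitor's shift, reaches about 5.3%, limit read from the data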;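 further: 0% = Tm of DMSO wells and 100% = Tm with sodium orthovanadate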
# Active calls of the source: *; . = no result shown. Only some compounds are listed: those with a hit (about 2.1% of all), similar ones and a draw of the others.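 How the source made its calls, unless noted: active means inhibition of at least 30% at 20 µM; inactive means the rest.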
SMILES,STEP block,DNMT1 block,LMPTP inh,GRK2 aptamer HTS,Scp-1 inhibitor,SUMO1 PPI mod,Scp-1 conf,MG interference,others
CCOc1ccc(/C=C2/SC(=S)N(CCC(=O)Nc3ccc(C(=O)O)cc3)C2=O)cc1,47.4*,27.9,64.0*,18.0,55.5*,61.5*,77.9*,-9.3,Scp-1 Tm shift=1.7
O=[N+]([O-])c1cccc(-c2csc(N/N=C/c3cccc(O)c3)n2)c1,6.3,36.0,5.4,3.0,72.0*,-8.1,51.3*,-12.6,Scp-1 Tm shift=19.1*
CCCCCCC(=O)Nc1ccc(C(=O)N/N=C/c2cccnc2)cc1,13.4,-2.5,-0.4,0.0,25.2,-6.9,.,.,
Cc1ccc(C(=O)O)cc1NC(=O)c1ccc2c(c1)C(=O)N(c1ccc([N+](=O)[O-])cc1)C2=O,15.2,1.6,7.0,6.0,67.5*,-20.4,62.3*,-3.8,Scp-1 Tm shift=4.4
CCC(=O)/C=C1\Sc2ccc(OC)cc2N1CC,0.2,5.8,-0.4,4.0,-3.5,1.3,.,.,
CC1C(=O)OC2C1CCC1(C)C3(C)C(=O)C=CC213 (stereo not given),-1.3,-7.2,0.7,.,.,4.4,.,.,
O=C(Nc1nc2ccsc2c(=O)s1)c1ccc(F)cc1Cl,12.2,15.0,0.9,11.0,54.7*,14.6,38.5*,-9.8,Scp-1 Tm shift=-10.9
Cc1csc(NC(=O)CSc2sc3c(O)cc(=O)[nH]c3c2C#N)n1,31.9,43.2,20.4,5.0,68.0*,25.2,53.2*,-17.8,Scp-1 Tm shift=12.4*
COc1ccc(S(=O)(=O)N(C)C[C@H]2Oc3ccc(NC(=O)c4ccncc4)cc3C(=O)N([C@H](C)CO)C[C@@H]2C)cc1,0.6,4.5,0.8,0.0,73.7*,2.4,2.6,-12.8,
CS(=O)(=O)c1ccc2sc(NC(=O)c3cc4ccccc4o3)nc2c1,-1.4,3.4,2.0,0.0,69.2*,-5.3,28.7,-15.6,
Cc1ccc(S(=O)(=O)N2C[C@@H](C)[C@]3(C2)[C@H](O)[C@H](OC(=O)NC2CCCC2)C[C@H]2C(=O)N(c4ccccc4)C(=O)[C@H]23)cc1,1.4,-6.4,0.0,.,.,2.2,.,.,
FC(F)(F)c1nc(-c2ccncc2)ncc1-c1nnnn1-c1ccccc1,3.8,0.5,-0.1,1.0,78.1*,-9.7,-16.0,-12.3,
Oc1ccc(C=Nc2ccc(N3CCOCC3)cc2)c(O)c1,11.0,29.9,6.4,6.0,52.4*,-10.3,45.0*,-10.9,Scp-1 Tm shift=2.5
Cc1ccc(S(=O)(=O)Nc2csc(C)c2C(=O)O)cc1,.,.,.,24.0,60.8*,.,58.5*,-4.9,Scp-1 Tm shift=15.3*
COc1ccccc1CN1CC(C(=O)NCCN2CCNC2=O)CCC1=O (stereo not given),-3.5,1.0,-1.1,2.0,11.3,1.8,.,.,
CCCCN(C(=O)C1CC(=O)N(Cc2ccc(C)cc2)C1)c1c(N)n(CC(C)C)c(=O)[nH]c1=O (stereo not given),-1.7,0.3,-0.5,0.0,-7.2,-0.6,-11.1,-6.0,
CC1CCCCC1NC(=O)c1ccc(CSc2nc3ccncc3[nH]2)cc1 (stereo not given),2.0,0.3,14.9,0.0,-9.1,0.7,.,.,
COc1ccc(C(=O)N/N=C/c2ccc(OC)c(CN3CCCc4ccccc43)c2)cc1,3.8,-11.1,3.4,0.0,56.2*,-1.9,-17.5,-12.6,
CCN(C(=O)CN1C(=O)NC2(CCC(C)CC2)C1=O)C1CCCCC1 (stereo not given),1.6,-0.3,0.0,.,.,-1.2,.,.,
O=c1[nH]c2cc3c(cc2cc1CN(Cc1cccnc1)Cc1nnnn1Cc1ccco1)OCCO3,2.8,8.2,47.5,4.0,83.8*,15.8,11.8,-13.1,
Cc1ccc(C(=O)Oc2cccc(NC(=O)c3ccco3)c2)cc1S(=O)(=O)N1CCC(C)CC1,0.1,-6.3,3.0,3.0,54.5*,-0.4,-10.5,-13.7,
CN(Cc1ccccc1)C(=O)[C@@H]1CCCN1C(=O)[C@@H]1CCCN1C(=O)c1cccc(Cl)c1,.,.,-1.3,.,.,1.8,.,.,
CCn1c(CNC(=O)COc2ccc(C(C)C)cc2)nnc1SCC(=O)Nc1cc(F)ccc1C,-2.2,0.6,-0.8,0.0,85.1*,2.0,46.1*,-16.7,Scp-1 Tm shift=-6.2
N#Cc1c(SCC(=O)Nc2cccc(C(F)(F)F)c2)sc2c(O)cc(=O)[nH]c12,4.9,7.0,13.3,0.0,53.9*,12.9,34.2*,-13.4,Scp-1 Tm shift=8.1*
c1cncc(C2SCCCS2)c1,0.7,-3.1,0.2,.,.,-0.7,.,.,
SMILES,STEP block,DNMT1 block,LMPTP inh,GRK2 aptamer HTS,Scp-1 inhibitor,SUMO1 PPI mod,Scp-1 conf,MG interference,others
CCOC(=O)Cc1cc(=O)n2[nH]c(-c3ccc(Cl)cc3)cc2n1,1.4,-0.8,-1.0,0.0,-7.7,0.5,.,.,
Cc1ccc(NC(=O)CN2C(=O)CSc3ccc(S(=O)(=O)N4CCCCC4)cc32)cc1,-2.0,-3.5,1.9,0.0,56.0*,2.1,56.5*,-12.6,Scp-1 Tm shift=46.9*
CCOc1ccc(NC(=O)CSc2nc3c([nH]c4ccccc43)c(=O)n2C)cc1,-0.8,17.2,-1.3,1.0,-4.5,8.3,.,.,
COC(=O)[C@]12CCCCC=C1N(CCc1ccc(OC)c(OC)c1)C(=O)[C@H](CC(=O)NCCc1ccccc1OC)C2,.,.,-0.4,.,.,-4.4,.,.,
CCCN(CC(=O)Nc1ccccc1C)C(=O)C1CC(=O)N(c2ccccc2OCC)C1 (stereo not given),-1.5,-2.9,-9.8,.,-9.0,-25.2,.,.,
CCC(NS(=O)(=O)c1ccc2c(c1)NC(=O)C(C)C(=O)N2)c1cccs1 (stereo not given),1.2,3.7,-1.0,0.0,2.4,2.0,-1.8,-16.1,
Cc1cccn2c(=O)c3cc(C#N)c(=NC(=O)c4ccccc4)n(Cc4ccco4)c3nc12,5.0,24.8,29.2,0.0,87.2*,13.2,0.8,-20.6,
Cc1ccc(-c2csc(C3=C(O)CN(NC(=O)c4ccco4)C3=N)n2)cc1,12.4,21.0,40.8,0.0,51.2*,5.4,35.3*,-2.4,Scp-1 Tm shift=-11.9
Cn1c(=O)c2c(ncn2CC(=O)N2CCN(S(=O)(=O)c3ccc(Cl)cc3)CC2)n(C)c1=O,-1.6,0.8,0.3,2.0,64.0*,1.7,-12.9,-13.1,
O=C(COC(=O)c1ccc[n+]([O-])c1)Nc1ccccc1OC(F)F,-1.8,2.1,-1.2,0.0,-5.0,-2.0,.,.,
Cc1cc(Cl)c(S(=O)(=O)NC(C(=O)O)c2ccccc2)cc1OCC(N)=O (stereo not given),2.2,6.5,-2.8,1.0,68.8*,1.0,44.0*,-17.3,Scp-1 Tm shift=18.3*
CSC1=N/C(=C\c2ccccc2F)C(=O)S1,3.1,0.5,1.1,4.0,-5.9,-1.9,.,.,
O=C1CC(c2ccc(S(=O)(=O)Nc3cc(C(F)(F)F)cc(C(F)(F)F)c3)cc2)CN1 (stereo not given),-3.2,-0.7,2.2,0.0,-4.3,0.4,-5.0,-7.6,
CCOC(=O)N1CCC(N2Cc3cccc(C(=O)NCc4ccc5c(c4)OCO5)c3C2=O)CC1,6.3,20.3,3.2,24.0,91.6*,7.7,65.1*,-12.3,Scp-1 Tm shift=-6.0
